Legend:
Format in all cases: functional
Coturnix coturnix [1] = assay: Effect on serum VLDL+LDL cholesterol (relative to cholestipol hydrochloride) at a dose of 50 mg/kg BW per day
Summary of the method: (§1)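 Cholesterol-fed Japanese quail given compound mixed in diet for 2 weeks; controls diet alone (n = 17-20), positive controls colestipol hydrochloride 1000 mg/kg per day (n = 8-10), treated groups 10 birds. Jugular bleed; VLDL+LDL precipitated from serum with PEG-8000 in 0.2 M glycine pH 9, centrifuged 2000g 45 min 4 °C. Log-transformed cholesterol gives T/C; relative potency from doses giving T/C=0.5 using common slope -0.79.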

Coturnix coturnix [2] = assay: Effect on serum VLDL+LDL cholesterol (relative to cholestipol hydrochloride) at a dose 100 of mg/kg BW per day; summary of the method: as §1
Coturnix coturnix [3] = assay: Effect on serum VLDL+LDL cholesterol (relative to cholestipol hydrochloride) at a dose of 150 mg/kg BW per day; summary of the method: as §1
Coturnix coturnix [4] = assay: Effect on serum VLDL+LDL cholesterol (relative to cholestipol hydrochloride) at a doses of 50, 150 mg/kg BW per day; summary of the method: as §1
Coturnix coturnix [5] = assay: Effect on serum VLDL+LDL cholesterol (relative to cholestipol hydrochloride) at a doses of 10, 25, 50, 100, 150 mg/kg BW per day; summary of the method: as §1
Coturnix coturnix [6] = assay: Effect on serum VLDL+LDL cholesterol (relative to cholestipol hydrochloride) at a doses of 25,50 mg/kg BW per day; summary of the method: as §1
Coturnix coturnix [7] = assay: Effect on serum VLDL+LDL cholesterol (relative to cholestipol hydrochloride) at a dose of 100, 300 mg/kg BW per day; summary of the method: as §1
Coturnix coturnix [8] = assay: Effect on serum VLDL+LDL cholesterol (relative to cholestipol hydrochloride) at a doses of 100, 150, 300 mg/kg BW per day; summary of the method: as §1
Coturnix coturnix [9] = assay: Effect on serum VLDL+LDL cholesterol (relative to cholestipol hydrochloride) at a doses of 25, 50, 100 mg/kg BW per day; summary of the method: as §1
Coturnix coturnix [10] = assay: Effect on serum VLDL+LDL cholesterol (relative to cholestipol hydrochloride) at a dose of 100 mg/kg BW per day; summary of the method: as §1
Coturnix coturnix [11] = assay: Effect on serum VLDL+LDL cholesterol (relative to cholestipol hydrochloride) at a doses of 25,50, 100 mg/kg BW per day; summary of the method: as §1

SMILES: O=C(NCCN(CCNC1CCCCCCCCCCC1)CCNC1CCCCCCCCCCC1)c1ccccc1
- Relative potency (Coturnix coturnix [1]): 11

SMILES: CN(C)CCN(CCN(C)C1CCCCCCCCCCC1)CCN(C)C1CCCCCCCCCCC1
- Relative potency (Coturnix coturnix [1]): 24

SMILES: CCCCCCCCCCCCCCCCNCCN(CCN)CCN
- Relative potency (Coturnix coturnix [2]): 6

SMILES: CN(CCN(CC[N+](C)(C)C)CC[N+](C)(C)C)C1CCCCCCCCCCC1.[I-].[I-]
- Relative potency (Coturnix coturnix [3]): 2

SMILES: NCCN(CCNC1CCCCCCCCCCCCCC1)CCNC1CCCCCCCCCCCCCC1
- Relative potency (Coturnix coturnix [3]): 7

SMILES: COC(=O)CCN(CCN(CCN(CCC(=O)OC)C1CCCCCCCCCCC1)CCN(CCC(=O)OC)C1CCCCCCCCCCC1)C1CCCCCCCCCCC1
- Relative potency (Coturnix coturnix [1]): 4

SMILES: C1CCCCCC(NCCN(CCNC2CCCCCCCCCCC2)CCNC2CCCCC2)CCCCC1
- Relative potency (Coturnix coturnix [1]): 21

SMILES: NCCN(CCN)CCNC1CCCCCCCCCCCCCCC1
- Relative potency (Coturnix coturnix [1]): 10

SMILES: COC(=O)CCNCCN(CCNCCC(=O)OC)CCNC1CCCCCCCCCCC1
- Relative potency (Coturnix coturnix [4]): 7

SMILES: NCCN(CCNC1CCCCCCCCCCC1)CCNC1CCCCCCCCCCC1
- Relative potency (Coturnix coturnix [5]): 13

SMILES: c1ccc(CNCCN(CCNC2CCCCCCCCCCC2)CCNC2CCCCCCCCCCC2)cc1
- Relative potency (Coturnix coturnix [6]): 18

SMILES: C1CCCCCC(NCCN(CCNC2CCCCCCCCCCC2)CCNC2CCC3(CC2)OCCO3)CCCCC1
- Relative potency (Coturnix coturnix [6]): 19

SMILES: NCCN(CCN)CCNC1CCCCCCCCCCC1
- Relative potency (Coturnix coturnix [7]): 5

SMILES: N#CCCNCCN(CCNCCC#N)CCNC1CCCCCCCCCCC1
- Relative potency (Coturnix coturnix [3]): 2

SMILES: N#CCCNCCN(CCNC1CCCCCCCCCCC1)CCNC1CCCCCCCCCCC1
- Relative potency (Coturnix coturnix [1]): 21

SMILES: NCCN(CCN)CCNC1CCCCCCCCCCCCCC1
- Relative potency (Coturnix coturnix [8]): 7

SMILES: CN(CCN(CCN(C)C1CCCCC1)CCN(C)C1CCCCC1)C1CCCCC1
- Relative potency (Coturnix coturnix [3]): 5

SMILES: NCCN(CCNC(=O)c1ccccc1)CCNC(=O)c1ccccc1
- Relative potency (Coturnix coturnix [9]): 5

SMILES: NCCN(CCN)CCNCc1ccc(-c2ccccc2)cc1
- Relative potency (Coturnix coturnix [10]): 2

SMILES: NCCCOCCN(CCOCCCN)CCOC1CCCCCCCCCCC1
- Relative potency (Coturnix coturnix [3]): 2

SMILES: C1CCCCCC(NCCN(CCNC2CCCCCCCCCCC2)CCNC2CCCCCCCCCCC2)CCCCC1
- Relative potency (Coturnix coturnix [11]): 6

SMILES: C1CCC(NCCN(CCNC2CCCCC2)CCNC2CCCCC2)CC1
- Relative potency (Coturnix coturnix [3]): 3

SMILES: NCCCNCCN(CCNCCCN)CCNC1CCCCCCCCCCC1
- Relative potency (Coturnix coturnix [3]): 4

SMILES: NCCNC(=O)CCNCCN(CCNCCC(=O)NCCN)CCNC1CCCCCCCCCCC1
- Relative potency (Coturnix coturnix [10]): 5

SMILES: c1ccc(CNCCN(CCNC2C3CC4CC(C3)CC2C4)CCNC2C3CC4CC(C3)CC2C4)cc1 (centres undefined)
- Relative potency (Coturnix coturnix [1]): 13

SMILES: Cl.Cl.Cl.NCCN(CCNC1CCCCCCCCCCC1)CCNC1CCCCCCCCCCC1
- Relative potency (Coturnix coturnix [1]): 13

SMILES: Cl.Cl.Cl.c1ccc(CNCCN(CCNC2CCCCCCCCCCC2)CCNC2CCCCCCCCCCC2)cc1
- Relative potency (Coturnix coturnix [1]): 29

SMILES: CCN(CC)CCN(CCN(CC)CC)CCN(CC)C1CCCCCCCCCCC1.Cl.Cl.Cl
- Relative potency (Coturnix coturnix [10]): 8

SMILES: Cl.Cl.Cl.Cl.NCCN(CCNC1CCCCCCCCCCC1)CCNC1CCCCCCCCCCC1
- Relative potency (Coturnix coturnix [1]): 12
